These results are taken from paper PMC4092037 (American journal of reproductive immunology (New York, N.Y. …, 2013).

Read-outs that look alike come from different tables or passages of the source. Ends that are not written are not given here.

Experiment [1] deals with T1, human CMKLR1 (Homo sapiens, UniProt Q99788).
T1 sequence (Q99788 1-373): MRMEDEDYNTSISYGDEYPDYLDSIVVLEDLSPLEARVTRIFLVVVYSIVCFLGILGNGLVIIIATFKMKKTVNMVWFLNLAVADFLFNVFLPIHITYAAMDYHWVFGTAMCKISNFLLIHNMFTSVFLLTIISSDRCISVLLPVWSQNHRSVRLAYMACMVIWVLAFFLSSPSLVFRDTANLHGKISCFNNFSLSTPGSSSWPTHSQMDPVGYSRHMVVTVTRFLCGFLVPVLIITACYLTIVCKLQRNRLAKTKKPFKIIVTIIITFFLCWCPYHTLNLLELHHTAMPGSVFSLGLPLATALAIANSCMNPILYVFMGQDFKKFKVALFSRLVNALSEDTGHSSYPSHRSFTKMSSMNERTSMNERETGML
In words: Radioligand binding assay, huCMKLR1/HEK293.

Experiment [2] concerns the target T2, human GPR1 (Homo sapiens, UniProt P46091).
T2 sequence (P46091 1-355): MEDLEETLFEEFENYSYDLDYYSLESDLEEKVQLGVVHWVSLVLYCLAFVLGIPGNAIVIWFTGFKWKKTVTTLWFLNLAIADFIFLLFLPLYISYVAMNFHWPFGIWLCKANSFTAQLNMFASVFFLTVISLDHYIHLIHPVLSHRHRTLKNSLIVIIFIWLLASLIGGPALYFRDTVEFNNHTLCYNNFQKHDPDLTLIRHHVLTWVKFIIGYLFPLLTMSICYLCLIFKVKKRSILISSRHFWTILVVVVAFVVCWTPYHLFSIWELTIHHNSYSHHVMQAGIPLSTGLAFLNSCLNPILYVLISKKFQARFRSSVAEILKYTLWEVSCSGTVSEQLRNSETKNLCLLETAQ
The experiment is described as follows: Radioligand binding assay, huGPR1/HEK293. The essentials: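 Competition binding on intact huGPR1/HEK293 cells, with neuronostatin as the negative-control peptide. After incubation, cells were pelleted at 1000 × g for 10 min, washed three times, and counted in a γ-spectrophotometer.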

Experiment [3] addresses T1, human CMKLR1. The experiment is described as follows: Receptor internalization assay, huCMKLR1/HEK293. It counts as cell-based. Conditions: 100 nM, 30 min at 37°C, confocal, four independent experiments.
Experiment [4] has as its target T1, human CMKLR1. The experiment is described as follows: In vitro transwell chemotaxis assay, huCMKLR1/L1.2. It counts as cell-based. Conditions: for chemotaxis: 4 h at 37°C, fluorescence 560/580 nm.
Experiment [5] deals with T1, human CMKLR1. In words: cAMP assay, huCMKLR1/HEK293. In kind it is cell-based. Conditions: forskolin 10 μM, 30 min at 37°C.
Experiment [6] concerns WT/HEK293 cells. The experiment is described as follows: cAMP assay, WT/HEK293. In kind it is cell-based. Conditions: 30 min at 37°C. In short, it runs like this: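 Wild-type HEK293 cells were plated at 5 × 10^5/well, cultured for 24 h and serum-starved for 4 h. Exposed for 30 min at 37°C to test compound, forskolin 10 μM, both together, or medium. Washed with cold PBS and lysed. Lysate cAMP was measured by kit and normalised to total protein (BCA); conditioned medium was also assayed. Mean ± S.E.M.; one-way ANOVA with SNK test.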
For orientation: Changes in cAMP serve as a functional read-out for many G protein-coupled receptors.

Experiment [7] relates to primary Leydig cells. The experiment is described as follows: Testosterone production, primary Leydig cell culture. Conditions: 24 h; for hCG-stimulated testosterone production: hCG 0.01 IU/mL, vs hCG group. It counts as cell-based, Sprague-Dawley rat. The essentials: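 Leydig cells came from five male rats aged 3–4 months. Decapsulated testes were digested for 15 min at 34°C in DMEM/F12-0.1% BSA with 0.5 mg/mL collagenase IA and 0.25 mg/mL soybean trypsin inhibitor. Filtered, purified on a Percoll gradient, cultured at 34°C, 5% CO2, and purity checked by 3β-HSD staining. Treated for 24 h with test compound ± hCG 0.01 IU/mL. Medium testosterone by 125I RIA; mean ± S.E.M.; ANOVA/SNK.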

Experiment [8] relates to antral follicles. The experiment is described as follows: Progesterone production, antral follicle culture. It counts as cell-based, Sprague-Dawley rat. Conditions: hCG 0.01 IU/mL, 6 h, vs hCG group. In short, it runs like this: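 Immature female rats (21–23 days) were primed with PMSG, 30 IU i.p. per rat. Follicles over 900 μm were isolated 48 h later into ice-cold saline and preincubated at 3 per well in DMEM/F12-0.1% BSA at 37°C. Treated for 6 h with test compound, alone or with hCG 0.01 IU/mL. Medium progesterone measured by 125I RIA (sensitivity 0.02 ng/mL). Mean ± S.E.M.; one-way ANOVA with SNK test.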

In experiment [9] the test system is WT/HEK293 cells. The experiment is described as follows: Internalization assay, wild-type HEK293. It counts as cell-based. Conditions: 100 nM, 30 min at 37°C, confocal. The essentials: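 Cells were grown on 0.1% gelatin-coated coverslips and serum-starved for 4 h at 50–60% confluence. […] Fixed in 4% paraformaldehyde and permeabilised with 0.1% Triton X-100. Stained overnight at 4°C with rat anti-human CMKLR1 mAb, then Alexa-488 anti-rat for 2 h, with DAPI. Examined by confocal microscopy; four independent experiments.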

In experiment [10] the test system is WT/HEK293 cells. In words: Immunocytochemistry of C-FOS, WT/HEK293. It counts as cell-based. Conditions: 100 nM, 30 min at 37°C. The essentials: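 Coverslips coated with 0.1% gelatin. […] Fixed in 4% paraformaldehyde for 30 min and permeabilised with 0.1% Triton X-100 for 10 min. Stained with rabbit anti-C-FOS overnight at 4°C, then Alexa-488 anti-rabbit for 1 h, with DAPI nuclear stain. Imaged by confocal microscopy.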

The subject of experiment [11] is WT/HEK293 cells. The experiment is described as follows: C-FOS gene expression. In kind it is cell-based. Conditions: 30 nM, 30 min at 37°C, data not shown.
In experiment [12] the test system is WT/L1.2 cells. In words: In vitro transwell chemotaxis assay, WT/L1.2. It counts as cell-based. Conditions: 0.3, 1, 10, 100 nM, 4 h at 37°C. The essentials: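 Wild-type L1.2 cells were pretreated overnight with sodium butyrate. […] After 4 h migration at 37°C, cells in the lower chamber were stained with CellTiter Blue and read by fluorescence at 560/580 nm. Run in parallel with the CMKLR1-transfected line.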

For experiment [13], the system named is human granulose cell. Conditions: human granulosa cells; cited from earlier work.
Experiment [14] deals with CMKLR1. Conditions: cited from earlier work.
The subject of experiment [15] is GPR1. Conditions: cited from earlier work.
In experiment [16] the test system is CCRL2. Conditions: cited from earlier work.
The test system of experiment [17] is primary Leydig cells. The experiment is described as follows: Steroidogenic enzyme gene expression, primary Leydig cells. In kind it is cell-based, Sprague-Dawley rat. Conditions: beta-actin reference, 24 h. The essentials: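 Leydig cells from testes of five Sprague-Dawley males (3–4 months): collagenase IA digestion, 15 min at 34°C; 70 μm filtration; Percoll gradient (1.030–1.096 g/mL); culture at 34°C, 5% CO2; purity by 3β-HSD staining.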

Experiment [18] concerns antral follicles. The experiment is described as follows: Steroidogenic enzyme gene expression, antral follicles. In kind it is cell-based, Sprague-Dawley rat. Conditions: large antral follicles, beta-actin reference, 6 h.
For experiment [19], the system named is CMKLR1. Conditions: cited from earlier work. This is another data set of the same source.

As a reminder, the IC50 is the concentration that inhibits the measured activity by half. Consider IAQAGEDPHGYFLPGQFAFS [mC-20], for which the IC50 in experiment [1] was 2.5 nM; in experiment [2] it was 5 nM.
As to LRQFLQKSLAAAT [NTS], the CMKLR1 internalization result in [3] is “negative control”. Further, the chemotaxis entry in experiment [4] (1 nM) and in [4] (10 nM) was “no chemotactic actions” throughout.
As to `C=C[C@@]1(C)CC(=O)[C@]2(O)[C@@]3(C)[C@@H](O)CCC(C)(C)[C@@H]3[C@H](O)[C@H](OC(C)=O)[C@@]2(C)O1` [forskolin, reference compound], the “increase in cAMP production” value in [5] and in experiment [6] (forskolin 10 μM) was “more than 50 fold” in each case.
In the case of AGEDPHSFYFPGQFA [huC-15], the chemotaxis result in [4] (1 nM) and in experiment [4] (10 nM) was “no chemotactic actions” each time. Moreover, the hCG-stimulated testosterone production result in [7] (100 nM) is on record as “no such kind of suppression”.
“C-20: 20 amino acid chemerin-derived peptide; used without species prefix for huC-20 or mC-20 (VQRAGEDPHSFYFPGQFAFS)”: in experiment [4] (of 0.3, 1, 10, 100 nM tested), the “lowest effective dose for chemotaxis” value came to 1 nM. Also, the hCG-stimulated testosterone production entry in experiment [7] (1 nM) and in experiment [7] (10 nM) was “not effective” throughout. The hCG-stimulated progesterone production result in experiment [8] (1 nM) and in experiment [8] (10 nM) was “not effective” in each case.
For the molecule “huChemerin: Human recombinant chemerin purchased from R&D Systems”, the concentration for half-maximal inhibition (IC50) in experiment [2] (read-out: IC50 (displacement of iodochemerin), huGPR1/HEK293 cells, about 1,000,000 per tube, 2 nM iodochemerin, 16 h at 23°C) was 0.5 nM. In addition, the internalization result in experiment [9] is recorded as “No internalization observed”. Besides, the C-FOS protein expression entry in experiment [10] is “No such stimulation”. For the same molecule, the C-FOS gene expression result in experiment [11] is reported as “No such stimulation”. For the same molecule, in experiment [6] (10 nM peptide/protein + 10 μM forskolin cotreatment), the “forskolin-stimulated cAMP production” value is listed as “no effect”. The chemotactic response entry in experiment [12] is on record as “no chemotactic response”.
In the case of “chemerin: The active protein of 137 amino acids in human was named chemerin”, in [13], the “IGF-1-induced progesterone and estradiol secretion” value is reported as “inhibited”. Also, the leukocyte chemotaxis result in experiment [14] was “promotes leukocyte chemotaxis”. Besides, the receptor internalization result in experiment [14] is on record as “triggers receptor internalization”; in [15] it was “stimulates receptor internalization”. In addition, the internalization and chemotaxis result in [16] is recorded as “stimulates neither internalization nor chemotaxis”.
For VQRAGEDPHSFYFPGQFAFS [huC-20], the IC50 in experiment [1] turned out to be 1.6 nM; in [2], 3.5 nM.

B1: mChemerin: mouse recombinant chemerin purchased from R&D Systems (protein, UniProt Q9DD06 21-156, looked up)
Retinoic acid receptor …: EPELSETQRRSLQVALEEFHKHPPVQLAFQEIGVDRAEEVLFSAGTFVRLEFKLQQTNCPKKDWKKPECTIKPNGRRRKCLACIKMDPKGKILGRIVHCPILKQGPQDPQELQCIKIAQAGEDPHGYFLPGQFAFS
For the molecule B1, the hCG-stimulated testosterone production result in experiment [7] (1 nM), in experiment [7] (10 nM) and in experiment [7] (100 nM) was “suppressed” each time. The basal testosterone production result in [7] (no hCG, 1, 10, 100 nM) was “No effect was observed”. The 17β-HSD gene expression entry in [17] and in [18] was “not affected” throughout. In addition, the StAR gene expression result in experiment [17] and in experiment [18] was “not affected” throughout. Moreover, the p450scc gene expression result in experiment [17] and in experiment [18] was “not affected” in each case. Besides, the 3β-HSD gene expression result in experiment [17] (with hCG) and in experiment [18] (with hCG) was “suppression of 3β-HSD gene expression” in each case. In addition, the hCG-stimulated progesterone production entry in experiment [8] (10 nM) and in [8] (100 nM) was “effective” throughout.

B2: prochemerin: secreted as an inactive precursor, which is 143 amino acids long in human (protein, UniProt Q99969 21-163, looked up)
pro-form: ELTEAQRRGLQVALEEFHKHPPVQWAFQETSVESAVDTPFPAGIFVRLEFKLQQTSCRKRDWKKPECKVRPNGRKRKCLACIKLGSEDKVLGRLVHCPIETQVLREAEEHQETQCLRVQRAGEDPHSFYFPGQFAFSKALPRS
modifications: pro-form
As for B2, the “affinity for CMKLR1” value in experiment [19] was “very low affinity”.
